# ChEMBL document CHEMBL1208677, “Synthesis and antitumor activity of liquiritigenin thiosemicarbazone derivatives” (Eur J Med Chem, 2010)
# Columns and labels:
# [1] = test system: DU-145 (human); experiment: Cytotoxicity against human DU145 cells after 72 hrs by MTT assay; conditions: DU-145, 72 h
# [2] = test system: K562; experiment: Cytotoxicity against human K562 cells after 72 hrs by MTT assay; assay type: functional, cell-based; conditions: K562, 72 h
# How it was run: (§1)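 Cells in RPMI-1640 were exposed to compound for 72 h, then given MTT and incubated a further 4 h at 37 °C. Formazan was dissolved in DMSO and absorbance read at 570 and 630 nm. Triplicate wells per point across three independent experiments. IC50 (50% inhibition of viability) was taken from concentration-response curves by linear regression, as the mean of three determinations.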
# [3] = test system: HeLa; experiment: Cytotoxicity against human HeLa cells after 72 hrs by MTT assay; assay type: functional, cell-based
# How it was run: as §1
# [4] = test system: HCT-116; experiment: Cytotoxicity against human HCT116 cells after 72 hrs by MTT assay; assay type: functional, cell-based; conditions: HCT-116, 72 h
# How it was run: as §1
# [5] = test system: SGC-7901 (human); experiment: Cytotoxicity against human SGC7901 cells after 72 hrs by MTT assay; conditions: SGC-7901, 72 h
SMILES,IC50 [1] [µM],IC50 [2] [µM],IC50 [3] [µM],IC50 [4] [µM],IC50 [5] [µM]
CCCNC(=S)N/N=C1\CC(c2ccc(O)cc2)Oc2cc(O)ccc21 (stereo not given),31.2,31,40.2,54,74.7
CC(C)NC(=S)N/N=C1\CC(c2ccc(O)cc2)Oc2cc(O)ccc21 (stereo not given),35.2,21.3,68.1,38.2,60.4
CCCCNC(=S)N/N=C1\CC(c2ccc(O)cc2)Oc2cc(O)ccc21 (stereo not given),50.8,17,> 100,49.3,57.7
CC(C)(C)NC(=S)N/N=C1\CC(c2ccc(O)cc2)Oc2cc(O)ccc21 (stereo not given),31,8.9,50,25.9,42.9
CCCN(CCC)C(=S)N/N=C1\CC(c2ccc(O)cc2)Oc2cc(O)ccc21 (stereo not given),32.2,12.4,75.3,41.9,62.1
Oc1ccc(C2C/C(=N\NC(=S)N3CCCC3)c3ccc(O)cc3O2)cc1 (stereo not given),37,17.3,65.2,52.3,51.7
Oc1ccc(C2C/C(=N\NC(=S)N3CCCCC3)c3ccc(O)cc3O2)cc1 (stereo not given),40,13.7,74.4,50.9,55.3
Oc1ccc(C2C/C(=N\NC(=S)N3CCNCC3)c3ccc(O)cc3O2)cc1 (stereo not given),22.5,26.2,> 100,79.4,> 100
CN1CCN(C(=S)N/N=C2\CC(c3ccc(O)cc3)Oc3cc(O)ccc32)CC1 (stereo not given),10.1,23.1,65.8,60.4,98.8
Oc1ccc(C2C/C(=N\NC(=S)N3CCOCC3)c3ccc(O)cc3O2)cc1 (stereo not given),52.2,29.4,76.3,63.5,84.5
O=c1[nH]cc(F)c(=O)[nH]1 [FLUOROURACIL],2.95,45.4,9.7,1.93,2.19
O=C1C[C@@H](c2ccc(O)cc2)Oc2cc(O)ccc21 [LIQUIRTIGENIN],92.4,> 100,> 100,37.2,> 100
